Active and inactive are the calls of the source.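 The calls were made as follows: active = relative luminescence ratio of 1.25 or more at any tested dose; inactive = ratio below 1.25 at every tested dose.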
Assay: StAR promoter luciferase reporter activators, dose response, counter-screen for DAX1 inhibitor project, cell-based, luminescence, HEK293, powder samples, assay provider (AID 624307)
Settings: HEK293 StAR promoter luciferase reporter (DAX-1/SF-1); series mostly up to 100 µM; relative luminescence ratio, normalised: at the top concentration
Procedure, shortened: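 Signal: Luciferase luminescence from StAR promoter reporter | Assay system: HEK293 transfectants with DAX-1, SF-1 and StAR-luciferase reporter | Dosing: 100 µM single dose plus three-point 1:2 series from 50 µM | Repeats: Three replicates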

SMILES	relative luminescence ratio, normalised
COc1ccc(OC)c(C(C)NC(=O)c2ccc3c(c2)OCCO3)c1 (centres undefined)	0.04 (inactive)
COc1ccc(OC)c(C(C)NC(=O)c2c(F)cccc2Cl)c1 (centres undefined)	0.07 (inactive)
COc1cccc(C(=O)Nc2ccc3c(c2)OCO3)c1	0.03 (inactive)
COc1ccc(OC)c(C(C)NC(=O)c2ccc(C(C)(C)C)cc2)c1 (centres undefined)	0.02 (inactive)
O=C(Nc1ccc2c(c1)OCO2)c1cccs1	0.04 (inactive)
CSc1ccccc1C(=O)Nc1ccc2c(c1)OCO2	0.18 (inactive)
CSc1ccccc1C(=O)Nc1ccc2c(c1)OCCO2	0.1 (inactive)
O=C(Nc1ccc2c(c1)OCCO2)c1ccc2ccccc2c1	0.03 (inactive)
Cn1c(=O)n(C)c2cc(C(=O)Nc3ccc4c(c3)OCO4)ccc21	0.09 (inactive)

— PubChem BioAssay AID624307 (The Scripps Research Institute Molecular Screening Center, 2012)
